Marks after values point to notes of the source that are not given here.
Columns and labels:
[1] = Study 2 Part 1: adverse events after single doses via MDDPI; type: in vivo, human
How it was run: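 Study 2 Part 1 was a three-period single ascending dose design in healthy men and women, with four randomized treatment sequences. At each visit, test compound (2,400, 4,000, 4,800 µg) or placebo was inhaled via a reservoir multi-dose dry-powder inhaler, with the dose rising each visit. AEs and investigator-judged relation to study drug were recorded, reported as number (%) of the safety population.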

[2] = Study 1 Part 1: single ascending dose PK via SDDPI; type: in vivo; conditions: human, plasma, inhaled
How it was run: (§1)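 Blood was collected in lithium heparin, chilled on ice, and centrifuged at 2,000 ×g for 15 min at ~4°C. Plasma was stabilised with 1 M citric acid (100 µL per 1 mL plasma) and stored at ≤−65°C. After solid-phase extraction, samples were assayed by validated LC-MS/MS with heated electrospray and a deuterated internal standard (LLOQ 10 pg/mL). PK parameters were derived non-compartmentally.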

[3] = rats and ferrets, intratracheal administration at doses compatible with those used in humans; cited from earlier work
[4] = in humans; cited from earlier work
[5] = human liver; cited from earlier work
[6] = Study 2 Part 2: adverse events after multiple BID doses via MDDPI; type: in vivo, human; conditions: N=9
How it was run: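 Study 2 Part 2 used three parallel escalating cohorts of healthy men and women. Subjects inhaled test compound at 1,200, 2,000 or 2,400 µg twice daily, or placebo, for 14 days via a reservoir multi-dose dry-powder inhaler, confined from day −2 to day 15. AEs were recorded with investigator-assessed relation to study medication, as number (%) of the safety population.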

[7] = Safety assessments in both studies; type: in vivo, human
How it was run: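 Healthy non- or ex-smoking volunteers aged 18–55 (Study 1 men only; Study 2 men and women), randomized, double-blind, placebo-controlled, single centre. AEs were recorded with the investigator-judged relation to study drug. Haematology and blood chemistry were taken at baseline and end of dosing. Blood pressure, ECG and 24 h Holter were taken at regular intervals, and FEV1 was checked for post-dose bronchospasm.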

[8] = Study 2 Part 2: repeat ascending dose; type: in vivo, human; conditions: MDDPI; for Racc / CL/F / AUC(0-t): geometric mean (% CV); for AUC(0-t) / Tmax: human, plasma, inhaled; for Tmax: median (range)
How it was run: as §1

[9] = following both single and multiple doses

Structure (SMILES): CS(=O)(=O)Nc1ccc(C(=O)O[C@@H](Cc2c(Cl)c[n+]([O-])cc2Cl)c2ccc(OC(F)F)c(OCC3CC3)c2)cc1OCC1CC1 [CHF6001]
- AE considered related to study medication ([1]; single dose 2,400 µg, N=9): 1 (11.1) Number (%) of subjects
- AE leading to death ([1]; single dose 2,400 µg, N=9): 0 Number (%) of subjects
- AE leading to withdrawal ([1]; single dose 2,400 µg, N=9): 1 (11.1) Number (%) of subjects
- At least one AE ([1]; single dose 2,400 µg, N=9): 3 (33.3) Number (%) of subjects
- At least one SAE ([1]; single dose 2,400 µg, N=9): 0 Number (%) of subjects
- Severe AE ([1]; single dose 2,400 µg, N=9): 1 (11.1) Number (%) of subjects
- AE considered related to study medication ([1]; single dose 4,000 µg, N=8): 1 (12.5) Number (%) of subjects
- AE leading to death ([1]; single dose 4,000 µg, N=8): 0 Number (%) of subjects
- AE leading to withdrawal ([1]; single dose 4,000 µg, N=8): 0 Number (%) of subjects
- At least one AE ([1]; single dose 4,000 µg, N=8): 1 (12.5) Number (%) of subjects
- At least one SAE ([1]; single dose 4,000 µg, N=8): 0 Number (%) of subjects
- Severe AE ([1]; single dose 4,000 µg, N=8): 0 Number (%) of subjects
- AE considered related to study medication ([1]; single dose 4,800 µg, N=8): 0 Number (%) of subjects
- AE leading to death ([1]; single dose 4,800 µg, N=8): 0 Number (%) of subjects
- AE leading to withdrawal ([1]; single dose 4,800 µg, N=8): 0 Number (%) of subjects
- At least one AE ([1]; single dose 4,800 µg, N=8): 1 (12.5) Number (%) of subjects
- At least one SAE ([1]; single dose 4,800 µg, N=8): 0 Number (%) of subjects
- Severe AE ([1]; single dose 4,800 µg, N=8): 0 Number (%) of subjects
- half-life [2]: 30 to 45 h
- AUC(0-t) ([2]; 20 ug): 0.0316 ng·h/mL
- Cmax ([2]; 20 ug): 0.0189 ng/mL
- half-life ([2]; 20 ug): 5.6 h
- AUC(0-t) ([2]; 100 ug): 1.48 ng·h/mL
- Cmax ([2]; 100 ug): 0.0638 ng/mL
- half-life ([2]; 100 ug): 28.2 h
- AUC(0-t) ([2]; 200 ug): 2.78 ng·h/mL
- Cmax ([2]; 200 ug): 0.14 ng/mL
- half-life ([2]; 200 ug): 30.1 h
- AUC(0-t) ([2]; 400 ug): 5.38 ng·h/mL
- Cmax ([2]; 400 ug): 0.195 ng/mL
- half-life ([2]; 400 ug): 45.3 h
- AUC(0-t) ([2]; 800 ug): 10.6 ng·h/mL
- Cmax ([2]; 800 ug): 0.432 ng/mL
- half-life ([2]; 800 ug): 26.3 h
- AUC(0-t) ([2]; 1600 µg): 18 ng·h/mL
- Cmax ([2]; 1600 µg): 0.73 ng/mL
- half-life ([2]; 1600 µg): 27.4 h
- AUC(0-t) ([2]; 2000 µg): 25.6 ng·h/mL
- Cmax ([2]; 2000 µg): 0.983 ng/mL
- half-life ([2]; 2000 µg): 37.3 h
- emesis or nausea [3]: no evidence of emesis or nausea
- plasma protein bound [4]: > 99%
- metabolic stability [5]: metabolically stable
- AE considered related to study medication ([6]; 1,200 µg BID 14 days): 4 (44.4) Number (%) of subjects
- AE leading to death ([6]; 1,200 µg BID 14 days): 0 Number (%) of subjects
- AE leading to withdrawal ([6]; 1,200 µg BID 14 days): 0 Number (%) of subjects
- At least one AE ([6]; 1,200 µg BID 14 days): 6 (66.7) Number (%) of subjects
- At least one SAE ([6]; 1,200 µg BID 14 days): 0 Number (%) of subjects
- Back pain (AE) ([6]; 1,200 µg BID 14 days): 0 Number (%) of subjects
- Diarrhea (AE considered related to study medication) ([6]; 1,200 µg BID 14 days): 1 (11.1) Number (%) of subjects
- Flatulence (AE considered related to study medication) ([6]; 1,200 µg BID 14 days): 1 (11.1) Number (%) of subjects
- Headache (AE considered related to study medication) ([6]; 1,200 µg BID 14 days): 3 (33.3) Number (%) of subjects
- Headache (AE) ([6]; 1,200 µg BID 14 days): 3 (33.3) Number (%) of subjects
- Nausea (AE considered related to study medication) ([6]; 1,200 µg BID 14 days): 0 Number (%) of subjects
- Parosmia (AE considered related to study medication) ([6]; 1,200 µg BID 14 days): 0 Number (%) of subjects
- Severe AE ([6]; 1,200 µg BID 14 days): 0 Number (%) of subjects
- AE leading to death ([6]; 2,000 µg BID 14 days): 0 Number (%) of subjects
- AE leading to withdrawal ([6]; 2,000 µg BID 14 days): 0 Number (%) of subjects
- At least one AE ([6]; 2,000 µg BID 14 days): 5 (55.6) Number (%) of subjects
- At least one SAE ([6]; 2,000 µg BID 14 days): 0 Number (%) of subjects
- Back pain (AE) ([6]; 2,000 µg BID 14 days): 3 (33.3) Number (%) of subjects
- Diarrhea (AE considered related to study medication) ([6]; 2,000 µg BID 14 days): 0 Number (%) of subjects
- Flatulence (AE considered related to study medication) ([6]; 2,000 µg BID 14 days): 0 Number (%) of subjects
- Headache (AE considered related to study medication) ([6]; 2,000 µg BID 14 days): 2 (22.2) Number (%) of subjects
- Headache (AE) ([6]; 2,000 µg BID 14 days): 2 (22.2) Number (%) of subjects
- Nausea (AE considered related to study medication) ([6]; 2,000 µg BID 14 days): 0 Number (%) of subjects
- Parosmia (AE considered related to study medication) ([6]; 2,000 µg BID 14 days): 0 Number (%) of subjects
- Severe AE ([6]; 2,000 µg BID 14 days): 1 (11.1) Number (%) of subjects
- AE considered related to study medication ([6]; 2,400 µg BID 14 days): 1 (11.1) Number (%) of subjects
- AE leading to death ([6]; 2,400 µg BID 14 days): 0 Number (%) of subjects
- AE leading to withdrawal ([6]; 2,400 µg BID 14 days): 1 (11.1) Number (%) of subjects
- At least one AE ([6]; 2,400 µg BID 14 days): 7 (77.8) Number (%) of subjects
- At least one SAE ([6]; 2,400 µg BID 14 days): 0 Number (%) of subjects
- Back pain (AE) ([6]; 2,400 µg BID 14 days): 5 (55.6) Number (%) of subjects
- Diarrhea (AE considered related to study medication) ([6]; 2,400 µg BID 14 days): 0 Number (%) of subjects
- Flatulence (AE considered related to study medication) ([6]; 2,400 µg BID 14 days): 0 Number (%) of subjects
- Headache (AE considered related to study medication) ([6]; 2,400 µg BID 14 days): 1 (11.1) Number (%) of subjects
- Headache (AE) ([6]; 2,400 µg BID 14 days): 2 (22.2) Number (%) of subjects
- Nausea (AE considered related to study medication) ([6]; 2,400 µg BID 14 days): 0 Number (%) of subjects
- Parosmia (AE considered related to study medication) ([6]; 2,400 µg BID 14 days): 0 Number (%) of subjects
- Severe AE ([6]; 2,400 µg BID 14 days): 0 Number (%) of subjects
- mean laboratory values ([7]; both studies): within normal ranges
- post-dose decreases in FEV1 (bronchospasm) ([7]; both studies, single and multiple doses): no clinically significant post-dose decreases
- mean ECG values [7, 9]: within the normal range
- mean systolic and diastolic blood pressure [7, 9]: within the normal range
- nausea events ([7]; following single doses in both studies): no nausea events
- relationship between dose and occurrence of AEs or serious adverse events ([7]; single or multiple dosing): no relationship
- Racc ([8]; 1,200 µg BID, Day 14, N=9): 6.66 (38.4)
- CL/F ([8]; 1,200 µg BID, Day 14, n=8): 588 (50.7) ^a mL/min
- CL/F ([8]; 2,000 µg BID, Day 14, N=9): 652 (39.0) mL/min
- Racc ([8]; 2,000 µg BID, Day 14, N=9): 6.28 (19.5)
- CL/F ([8]; 2,400 µg BID, Day 14, n=8): 646 (37.0) ^a mL/min
- Racc ([8]; 2,400 µg BID, Day 14, n=8): 5.47 (36.6) ^a
- AUC(0-t) ([8]; 1200 µg, AUC0–12 h, 1,200 µg BID, Day 14, N=9): 34 ng·h/mL
- Tmax ([8]; 1200 µg, tmax, 1,200 µg BID, Day 14, N=9): 1.6 h
- AUC(0-t) ([8]; 2000 µg, AUC0–12 h, 2,000 µg BID, Day 14, N=9): 51.1 ng·h/mL
- Tmax ([8]; 2000 µg, tmax, 2,000 µg BID, Day 14, N=9): 1.5 h
- AUC(0-t) ([8]; 2400 µg, AUC0–12 h, 2,400 µg BID, Day 14, n=8): 61.9 ng·h/mL
- Tmax ([8]; 2400 µg, tmax, 2,400 µg BID, Day 14, n=8): 2.3 h
